Test results published in ChEMBL document CHEMBL1149671, “Enantiopure five-membered cyclicdiamine derivatives as potent and selective inhibitors of factor Xa. Improving in vitro metabolic stability via core modifications” (Bioorg Med Chem Lett, 2007).
Each block holds one compound with its values, some of them ahead of it.

Assays:
Coagulation factor X = Coagulation factor X (Homo sapiens, UniProt P00742); assay: Inhibition of human factor 10a
Liver microsomes = assay: Metabolic stability in human liver microsomes assessed as microsomal intrinsic clearance rate; type: ADME, Microsome
Outline: (§1)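 Human liver microsomes, 10-min incubation. Metabolic stability given as % compound remaining. Microsomal intrinsic clearance rate (nmol/min/mg) is based on the % remaining after 10 min.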

[1] = Cytotoxicity against HEK cells; type: cell-based; settings: Homo sapiens, HEK293
[2] = biological target: Vitamin K-dependent protein C (Homo sapiens, UniProt P04070); assay: Inhibition of human activated protein C
Coagulation factor XI = Coagulation factor XI (Homo sapiens, UniProt P03951); assay: Inhibition of human factor 11a
Coagulation factor VII = biological target: T1, Coagulation factor VII (Homo sapiens, UniProt P08709); assay: Inhibition of human factor 7a
T1 sequence (P08709 whole entry): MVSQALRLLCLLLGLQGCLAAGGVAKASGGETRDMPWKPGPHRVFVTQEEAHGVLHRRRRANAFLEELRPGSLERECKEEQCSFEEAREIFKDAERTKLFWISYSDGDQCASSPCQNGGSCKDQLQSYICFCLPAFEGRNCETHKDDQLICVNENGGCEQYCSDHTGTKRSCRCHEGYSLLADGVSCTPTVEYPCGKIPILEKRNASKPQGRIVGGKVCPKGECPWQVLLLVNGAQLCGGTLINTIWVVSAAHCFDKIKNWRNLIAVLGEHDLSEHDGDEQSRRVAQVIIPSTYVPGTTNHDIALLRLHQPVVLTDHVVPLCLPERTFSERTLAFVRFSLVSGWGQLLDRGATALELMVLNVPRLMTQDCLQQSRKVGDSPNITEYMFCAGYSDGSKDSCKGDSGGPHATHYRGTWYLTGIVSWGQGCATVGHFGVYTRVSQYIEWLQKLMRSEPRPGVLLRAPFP

[3] = Inhibition of human chymotrypsin
Plasma kallikrein = Plasma kallikrein (Homo sapiens, UniProt P03952); assay: Inhibition of human plasma kallikrein; type: cell-free
Trypsin = Trypsin (Homo sapiens, UniProt P07477+P07478+P35030); assay: Inhibition of human trypsin; type: protein assay
Prothrombin = Prothrombin (Homo sapiens, UniProt P00734); assay: Inhibition of human thrombin
Plasminogen = Plasminogen (Homo sapiens, UniProt P00747); assay: Inhibition of human Plasmin
[4] = biological target: Tissue-type plasminogen activator (Homo sapiens, UniProt P00750); assay: Inhibition of human tissue plasminogen activator
[5] = biological target: Urokinase-type plasminogen activator (Homo sapiens, UniProt P00749); assay: Inhibition of human urokinase
[6] = Metabolic stability in human liver microsomes after 10 mins; type: ADME, Microsome; settings: read-out: Stability; outline: as §1
[7] = Permeability across Caco-2 cells; type: ADME, cell-based; settings: human, read-out: permeability
[8] = Clearance in dog at 0.5 mg/kg, iv; type: ADME, organism-based, Canis lupus familiaris; design: dose 0.5 mg/kg, route intravenous; settings: in vivo
Outline: (§2)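 Dogs. Intravenous dose 0.5 mg/kg, used for clearance (L/kg/h), steady-state volume of distribution (L/kg) and iv half-life.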

[9] = Volume of distribution at steady state in dog at 0.5 mg/kg, iv; type: ADME, organism-based, Canis lupus familiaris; design: dose 0.5 mg/kg, route intravenous; settings: in vivo, read-out: Vdss; outline: as §2
[10] = Half life in dog at 0.5 mg/kg, iv; type: ADME, organism-based, Canis lupus familiaris; design: dose 0.5 mg/kg, route intravenous; settings: in vivo; outline: as §2
[11] = Half life in dog at 0.2 mg/kg, po; type: ADME, organism-based, Canis lupus familiaris; design: dose 0.2 mg/kg, route oral; settings: in vivo
[12] = Bioavailability in dog at 0.2 mg/kg, po; type: ADME, organism-based, Canis lupus familiaris; settings: in vivo; outline: as §2

Coagulation factor X, sequence (P00742 41-179 limits assumed): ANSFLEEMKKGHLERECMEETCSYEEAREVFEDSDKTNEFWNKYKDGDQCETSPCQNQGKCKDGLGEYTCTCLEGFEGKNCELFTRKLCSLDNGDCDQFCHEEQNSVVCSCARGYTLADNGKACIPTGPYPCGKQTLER
Coagulation factor X, sequence (P00742 235-488 limits assumed): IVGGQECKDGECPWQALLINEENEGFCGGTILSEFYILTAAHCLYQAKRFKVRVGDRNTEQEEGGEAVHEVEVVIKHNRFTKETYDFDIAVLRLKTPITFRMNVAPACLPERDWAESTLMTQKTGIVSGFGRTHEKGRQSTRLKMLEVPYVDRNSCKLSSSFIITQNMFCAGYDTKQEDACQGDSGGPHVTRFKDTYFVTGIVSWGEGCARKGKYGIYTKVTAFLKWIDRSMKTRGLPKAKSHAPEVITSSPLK
Plasminogen, sequence (P00747 97-580 limits assumed): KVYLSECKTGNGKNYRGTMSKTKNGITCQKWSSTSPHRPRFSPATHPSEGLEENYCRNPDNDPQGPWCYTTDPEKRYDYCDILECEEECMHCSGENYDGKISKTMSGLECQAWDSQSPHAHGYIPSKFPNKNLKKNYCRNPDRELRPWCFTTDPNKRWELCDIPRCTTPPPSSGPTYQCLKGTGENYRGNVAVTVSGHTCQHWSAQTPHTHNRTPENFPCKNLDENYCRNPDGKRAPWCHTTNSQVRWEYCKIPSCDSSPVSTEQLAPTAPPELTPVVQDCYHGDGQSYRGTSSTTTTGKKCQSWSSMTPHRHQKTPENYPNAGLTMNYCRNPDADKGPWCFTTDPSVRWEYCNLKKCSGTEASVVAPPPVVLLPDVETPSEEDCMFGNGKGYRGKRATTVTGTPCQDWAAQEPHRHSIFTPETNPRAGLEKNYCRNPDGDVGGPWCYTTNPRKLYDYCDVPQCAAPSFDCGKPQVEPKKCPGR
Plasminogen, sequence (P00747 581-810 limits assumed): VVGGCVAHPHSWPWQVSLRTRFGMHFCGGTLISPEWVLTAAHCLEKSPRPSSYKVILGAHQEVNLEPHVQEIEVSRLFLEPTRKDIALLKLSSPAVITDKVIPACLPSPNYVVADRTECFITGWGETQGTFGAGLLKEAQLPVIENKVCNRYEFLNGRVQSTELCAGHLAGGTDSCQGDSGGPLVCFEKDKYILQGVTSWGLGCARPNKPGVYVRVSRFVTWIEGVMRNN
Tissue-type plasminogen activator, sequence (P00750 whole entry): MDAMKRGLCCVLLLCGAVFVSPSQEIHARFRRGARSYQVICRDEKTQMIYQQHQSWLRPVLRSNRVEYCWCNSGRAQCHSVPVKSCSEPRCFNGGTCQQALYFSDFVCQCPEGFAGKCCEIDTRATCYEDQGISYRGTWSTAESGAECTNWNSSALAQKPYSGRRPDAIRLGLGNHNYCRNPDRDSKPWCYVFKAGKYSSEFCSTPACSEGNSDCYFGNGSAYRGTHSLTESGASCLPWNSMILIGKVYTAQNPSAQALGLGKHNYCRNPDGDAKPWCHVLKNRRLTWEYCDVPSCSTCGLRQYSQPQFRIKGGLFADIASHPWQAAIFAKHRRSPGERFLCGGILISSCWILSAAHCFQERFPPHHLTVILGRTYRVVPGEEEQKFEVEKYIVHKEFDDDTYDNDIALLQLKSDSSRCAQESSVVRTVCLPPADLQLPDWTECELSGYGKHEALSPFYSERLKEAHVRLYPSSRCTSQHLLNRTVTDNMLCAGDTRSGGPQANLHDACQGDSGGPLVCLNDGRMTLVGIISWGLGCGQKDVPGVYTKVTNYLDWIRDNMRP
Vitamin K-dependent protein C, sequence (P04070 43-197 limits assumed): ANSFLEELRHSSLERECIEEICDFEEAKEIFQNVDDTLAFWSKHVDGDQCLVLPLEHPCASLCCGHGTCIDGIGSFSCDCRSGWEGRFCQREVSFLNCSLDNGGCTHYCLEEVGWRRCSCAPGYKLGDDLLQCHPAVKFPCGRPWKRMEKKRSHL
Vitamin K-dependent protein C, sequence (P04070 212-461 limits assumed): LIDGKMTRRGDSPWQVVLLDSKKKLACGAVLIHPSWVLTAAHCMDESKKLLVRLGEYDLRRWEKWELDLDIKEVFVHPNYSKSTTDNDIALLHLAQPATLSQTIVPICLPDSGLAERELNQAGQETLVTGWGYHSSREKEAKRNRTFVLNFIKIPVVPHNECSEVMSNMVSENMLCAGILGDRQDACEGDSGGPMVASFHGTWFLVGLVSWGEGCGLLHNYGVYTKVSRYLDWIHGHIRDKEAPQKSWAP
Plasma kallikrein, sequence (P03952 20-390 limits assumed): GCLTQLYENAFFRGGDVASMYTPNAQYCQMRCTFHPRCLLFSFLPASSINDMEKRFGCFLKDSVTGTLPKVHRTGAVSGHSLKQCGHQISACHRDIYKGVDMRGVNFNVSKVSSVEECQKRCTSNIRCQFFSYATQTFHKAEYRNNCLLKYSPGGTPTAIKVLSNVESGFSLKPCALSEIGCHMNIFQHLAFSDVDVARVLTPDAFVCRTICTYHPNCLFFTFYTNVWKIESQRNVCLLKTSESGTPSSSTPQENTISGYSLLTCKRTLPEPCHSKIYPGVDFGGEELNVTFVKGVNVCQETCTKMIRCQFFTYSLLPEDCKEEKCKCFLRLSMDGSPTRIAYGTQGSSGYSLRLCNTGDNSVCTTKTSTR
Plasma kallikrein, sequence (P03952 391-638 limits assumed): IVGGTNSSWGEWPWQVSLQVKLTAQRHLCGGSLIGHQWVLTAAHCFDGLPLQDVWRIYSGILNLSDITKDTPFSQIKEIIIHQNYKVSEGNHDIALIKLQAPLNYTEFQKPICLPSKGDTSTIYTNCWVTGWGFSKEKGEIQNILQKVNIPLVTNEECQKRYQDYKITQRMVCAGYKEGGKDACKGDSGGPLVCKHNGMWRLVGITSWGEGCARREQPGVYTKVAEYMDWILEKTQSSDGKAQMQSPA
Coagulation factor XI, sequence (P03951 19-387 limits assumed): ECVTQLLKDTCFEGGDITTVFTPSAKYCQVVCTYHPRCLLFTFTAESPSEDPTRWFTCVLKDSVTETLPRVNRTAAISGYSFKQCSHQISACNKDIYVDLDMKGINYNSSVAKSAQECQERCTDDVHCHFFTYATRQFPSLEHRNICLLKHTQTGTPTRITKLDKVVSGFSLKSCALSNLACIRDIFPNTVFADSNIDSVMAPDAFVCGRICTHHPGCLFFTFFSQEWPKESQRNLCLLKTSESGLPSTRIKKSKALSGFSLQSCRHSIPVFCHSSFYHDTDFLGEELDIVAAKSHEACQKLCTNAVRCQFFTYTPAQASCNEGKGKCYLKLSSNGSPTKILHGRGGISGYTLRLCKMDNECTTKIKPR
Coagulation factor XI, sequence (P03951 388-625 limits assumed): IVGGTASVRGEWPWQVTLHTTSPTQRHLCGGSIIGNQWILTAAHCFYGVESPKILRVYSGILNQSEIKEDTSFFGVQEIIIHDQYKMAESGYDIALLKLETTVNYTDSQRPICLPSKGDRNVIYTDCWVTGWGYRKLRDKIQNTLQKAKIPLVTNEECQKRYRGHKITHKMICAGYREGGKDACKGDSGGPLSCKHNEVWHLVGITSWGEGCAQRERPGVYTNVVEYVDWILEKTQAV

Structure (SMILES): COC(=O)N1C[C@H](NC(=O)c2ccc(-n3ccccc3=O)cc2)[C@H](NC(=O)c2ccc(Cl)s2)C1
Ki (Coagulation factor X): 0.74 nM
CL (Liver microsomes): 0 nmol/mg/min
IC50 [1]: > 100000 nM

Structure (SMILES): O=C(N[C@H]1C[C@H](C(=O)O)C[C@H]1NC(=O)c1ccc(Cl)s1)c1ccc(-n2ccccc2=O)cc1
Ki [2]: > 21000 nM
Ki (Coagulation factor X): 1.9 nM
Ki (Coagulation factor XI): > 11000 nM
Ki (Coagulation factor VII): > 11000 nM
Ki [3]: > 20000 nM
Ki (Plasma kallikrein): > 6000 nM
Ki (Trypsin): > 5000 nM
Ki (Prothrombin): > 12000 nM
Ki (Plasminogen): > 22000 nM
Ki [4]: > 21000 nM
Ki [5]: > 14000 nM

Structure (SMILES): COC(=O)[C@H]1C[C@H](NC(=O)c2ccc(-n3ccccc3=O)cc2)[C@H](NC(=O)c2ccc(Cl)s2)C1
Ki (Coagulation factor X): 0.53 nM

Structure (SMILES): O=C(N[C@@H]1Cc2ccccc2[C@@H]1NC(=O)c1ccc2c(Cl)c[nH]c2c1)c1ccc(-n2ccccc2=O)cc1
Ki (Coagulation factor X): 0.21 nM

Structure (SMILES): O=C(N[C@H]1CN(C(=O)c2ccccc2)C[C@H]1NC(=O)c1ccc(Cl)s1)c1ccc(-n2ccccc2=O)cc1
Ki (Coagulation factor X): 2.2 nM
IC50 [1]: > 100000 nM

Structure (SMILES): O=C(N[C@H]1CCC[C@H]1NC(=O)c1ccc(Cl)s1)c1ccc(-n2ccccc2=O)cc1
clearance (Liver microsomes): 0.063 nmol/min/mg
Papp [7]: 9.2 ×10⁻⁶ cm/s
clearance [8]: 11.7 mL/min/kg
Vd [9]: 0.8 L/kg
half-life [10]: 42 min
half-life [11]: 42 min
bioavailability [12]: 60%
remaining at 10 min [6]: 79%

Structure (SMILES): CC(C)C(=O)N1C[C@H](NC(=O)c2ccc(-n3ccccc3=O)cc2)[C@H](NC(=O)c2ccc(Cl)s2)C1
Ki (Coagulation factor X): 1.3 nM
CL (Liver microsomes): 0 nmol/mg/min
IC50 [1]: > 100000 nM

Structure (SMILES): O=C(N[C@H]1C[C@H](C(=O)NC2CC2)C[C@H]1NC(=O)c1ccc(Cl)s1)c1ccc(-n2ccccc2=O)cc1
Ki (Coagulation factor X): 1.6 nM

Structure (SMILES): CC(C)S(=O)(=O)N1C[C@H](NC(=O)c2ccc(-n3ccccc3=O)cc2)[C@H](NC(=O)c2ccc(Cl)s2)C1
Ki (Coagulation factor X): 1.7 nM
IC50 [1]: > 100000 nM

Structure (SMILES): CN(C)C(=O)N1C[C@H](NC(=O)c2ccc(-n3ccccc3=O)cc2)[C@H](NC(=O)c2ccc(Cl)s2)C1
Ki (Coagulation factor X): 0.56 nM
CL (Liver microsomes): 0 nmol/mg/min
IC50 [1]: > 100000 nM

Structure (SMILES): O=C(N[C@H]1Cc2ccccc2[C@H]1NC(=O)c1ccc(-n2ccccc2=O)cc1)c1ccc2c(Cl)c[nH]c2c1
Ki (Coagulation factor X): 7.9 nM

More lines, now with the values ahead:

Ki (Coagulation factor X): 230 nM
Structure (SMILES): O=C(N[C@@H]1Cc2ccccc2[C@@H]1NC(=O)c1ccc(Cl)s1)c1ccc(-n2ccccc2=O)cc1

Ki (Coagulation factor X): 18 nM
Structure (SMILES): O=C(N[C@H]1CNC[C@H]1NC(=O)c1ccc2c(Cl)c[nH]c2c1)c1ccc(-n2ccccc2=O)cc1

Ki [2]: > 21000 nM
Ki (Coagulation factor X): 0.56 nM
Ki (Coagulation factor VII): > 11000 nM
Ki [3]: > 20000 nM
Ki (Plasma kallikrein): > 10800 nM
Ki (Trypsin): > 5000 nM
Ki (Plasminogen): > 22000 nM
Ki [4]: > 21000 nM
Ki [5]: > 14000 nM
remaining at 10 min [6]: 100%
Structure (SMILES): O=C(N[C@H]1C[C@H](CO)C[C@H]1NC(=O)c1ccc(Cl)s1)c1ccc(-n2ccccc2=O)cc1

Ki (Coagulation factor X): 10900 nM
Structure (SMILES): O=C(N[C@@H]1c2ccccc2C[C@@H]1NC(=O)c1ccc(Cl)s1)c1ccc(-n2ccccc2=O)cc1

Ki (Coagulation factor X): 2.1 nM
Structure (SMILES): CN(C)C(=O)[C@H]1C[C@H](NC(=O)c2ccc(-n3ccccc3=O)cc2)[C@H](NC(=O)c2ccc(Cl)s2)C1

Ki (Coagulation factor X): 0.27 nM
remaining at 10 min [6]: 32%
Structure (SMILES): O=C(N[C@H]1c2ccccc2C[C@H]1NC(=O)c1ccc(Cl)s1)c1ccc(-n2ccccc2=O)cc1

Ki (Coagulation factor X): 27 nM
Structure (SMILES): O=C(N[C@H]1Cc2ccccc2[C@H]1NC(=O)c1ccc(Cl)s1)c1ccc(-n2ccccc2=O)cc1

Ki (Coagulation factor X): 2.6 nM
Structure (SMILES): O=C(N[C@H]1COC[C@H]1NC(=O)c1ccc2c(Cl)c[nH]c2c1)c1ccc(-n2ccccc2=O)cc1

Ki (Coagulation factor X): 0.39 nM
Structure (SMILES): COC(=O)C1C[C@H](NC(=O)c2ccc(-n3ccccc3=O)cc2)[C@H](NC(=O)c2ccc(Cl)s2)C1 (stereo partly specified)

Ki (Coagulation factor X): 3 nM
Structure (SMILES): COC(=O)C1C[C@H](NC(=O)c2ccc(-n3ccccc3=O)cc2)[C@H](NC(=O)c2ccc3c(Cl)c[nH]c3c2)C1 (stereo partly specified)
